According to ChEMBL document CHEMBL1127026, “Novel antagonists of 5-HT3 receptors. Synthesis and biological evaluation of piperazinylquinoxaline derivatives” (J Med Chem, 1993):

Columns and labels:
[1] = system: 5-HT3 receptor (Cavia porcellus); test: Tested for the antagonistic activity against 5-hydroxytryptamine 3 receptor from guinea pig ileum; parameters: concentration or dose not given beside the values; conditions: concentration not given here
[2] = target: Serotonin 2 (5-HT2) receptor (Rattus norvegicus) (UniProt P30994+P08909+P14842); test: Tested for antagonistic activity against 5-hydroxytryptamine 2 receptor from rat thoracic aorta; assay type: functional, tissue-based; parameters: concentration or dose not given beside the values; conditions: concentration not given here
Sequence of Serotonin 2 (5-HT2) receptor (Rattus norvegicus) (P08909 whole entry, looked up): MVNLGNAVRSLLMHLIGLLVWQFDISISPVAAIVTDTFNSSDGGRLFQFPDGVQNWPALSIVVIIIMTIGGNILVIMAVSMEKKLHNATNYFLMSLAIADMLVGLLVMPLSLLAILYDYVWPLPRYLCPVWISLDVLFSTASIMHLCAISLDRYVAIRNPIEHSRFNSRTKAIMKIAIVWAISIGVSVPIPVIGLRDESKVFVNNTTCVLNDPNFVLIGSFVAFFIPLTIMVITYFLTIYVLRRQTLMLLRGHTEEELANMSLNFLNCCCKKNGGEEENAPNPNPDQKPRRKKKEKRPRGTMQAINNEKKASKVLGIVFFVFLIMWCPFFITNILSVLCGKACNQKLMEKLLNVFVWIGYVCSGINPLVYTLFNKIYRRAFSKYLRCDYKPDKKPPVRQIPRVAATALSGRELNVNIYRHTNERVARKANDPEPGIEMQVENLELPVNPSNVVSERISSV
Sequence of Serotonin 2 (5-HT2) receptor (Rattus norvegicus) (P14842 whole entry, looked up): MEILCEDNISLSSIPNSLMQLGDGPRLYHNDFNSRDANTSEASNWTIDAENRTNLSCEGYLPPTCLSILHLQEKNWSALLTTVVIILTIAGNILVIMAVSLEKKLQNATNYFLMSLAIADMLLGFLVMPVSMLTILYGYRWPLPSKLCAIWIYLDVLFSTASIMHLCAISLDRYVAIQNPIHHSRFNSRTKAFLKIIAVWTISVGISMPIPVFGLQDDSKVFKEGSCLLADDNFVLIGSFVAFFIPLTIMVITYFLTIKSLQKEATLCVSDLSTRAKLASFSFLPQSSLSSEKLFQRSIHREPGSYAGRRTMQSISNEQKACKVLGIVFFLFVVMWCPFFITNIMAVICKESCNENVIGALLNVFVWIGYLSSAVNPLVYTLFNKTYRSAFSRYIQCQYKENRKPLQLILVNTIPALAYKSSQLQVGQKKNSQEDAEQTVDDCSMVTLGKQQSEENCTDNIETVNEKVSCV
Sequence of Serotonin 2 (5-HT2) receptor (Rattus norvegicus) (P30994 whole entry, looked up): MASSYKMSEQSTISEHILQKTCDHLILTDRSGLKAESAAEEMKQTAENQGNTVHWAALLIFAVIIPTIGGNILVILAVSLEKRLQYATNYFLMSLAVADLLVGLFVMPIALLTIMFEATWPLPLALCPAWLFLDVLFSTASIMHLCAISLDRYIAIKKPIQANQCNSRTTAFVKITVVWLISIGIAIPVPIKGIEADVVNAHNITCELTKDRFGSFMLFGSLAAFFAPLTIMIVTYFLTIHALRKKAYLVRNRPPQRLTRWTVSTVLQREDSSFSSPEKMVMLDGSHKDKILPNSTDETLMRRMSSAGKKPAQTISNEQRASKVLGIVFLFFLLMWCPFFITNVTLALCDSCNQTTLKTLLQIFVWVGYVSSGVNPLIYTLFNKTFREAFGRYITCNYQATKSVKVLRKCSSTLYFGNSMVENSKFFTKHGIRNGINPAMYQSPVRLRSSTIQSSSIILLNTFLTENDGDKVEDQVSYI
In short: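 Thoracic aorta rings (2-3 mm) from male Wistar rats (200-250 g), resting tension 1.5 g, equilibrated 60-90 min. Contracted with 5-HT 3×10^-6 M, taken as 100%. Compounds at 10^-5 M were incubated for 30 min before 5-HT was re-added. Inhibition given as % of the prior response. Means ± SE of 4-6 experiments.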

[3] = target: Serotonin 1 (5-HT1) receptor (Rattus norvegicus, UniProt P28564+P30940+P19327+P28565); test: Displacement of binding of [3H]-5-HT to 5-hydroxytryptamine 1 receptor in rat cerebral cortex; assay type: tissue-based
In short: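 Rat cortical membranes homogenized in 50 mM Tris-HCl, centrifuged, pre-incubated at 37 °C for 10 min, then resuspended with 0.1% ascorbic acid and 10 μM pargyline. Incubated with 0.3 nM [3H]-5-HT for 10 min at 37 °C. Nonspecific binding defined with 10 μM 5-HT. Filtered and counted by scintillation. Means of 3-6 experiments.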

[4] = target: T1, Serotonin 3 (5-HT3) receptor (Rattus norvegicus, UniProt P35563+Q9JJ16); test: Displacement of binding of [3H]-BRL 43694 to 5-hydroxytryptamine 3 receptor in rat cerebral cortex; assay type: tissue-based
T1 sequence (P35563 whole entry): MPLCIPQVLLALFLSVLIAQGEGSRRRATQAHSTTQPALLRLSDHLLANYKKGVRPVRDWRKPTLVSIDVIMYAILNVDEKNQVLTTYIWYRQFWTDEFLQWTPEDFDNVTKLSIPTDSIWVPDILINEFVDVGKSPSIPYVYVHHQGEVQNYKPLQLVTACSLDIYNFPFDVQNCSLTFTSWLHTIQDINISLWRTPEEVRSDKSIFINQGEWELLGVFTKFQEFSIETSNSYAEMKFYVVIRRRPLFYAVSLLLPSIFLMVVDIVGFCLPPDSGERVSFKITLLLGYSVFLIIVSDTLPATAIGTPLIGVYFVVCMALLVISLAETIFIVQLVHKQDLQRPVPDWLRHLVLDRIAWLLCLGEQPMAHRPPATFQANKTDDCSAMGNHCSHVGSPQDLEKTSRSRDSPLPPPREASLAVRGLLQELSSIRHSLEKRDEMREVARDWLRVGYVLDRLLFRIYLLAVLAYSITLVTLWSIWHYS
T1 sequence (Q9JJ16 whole entry): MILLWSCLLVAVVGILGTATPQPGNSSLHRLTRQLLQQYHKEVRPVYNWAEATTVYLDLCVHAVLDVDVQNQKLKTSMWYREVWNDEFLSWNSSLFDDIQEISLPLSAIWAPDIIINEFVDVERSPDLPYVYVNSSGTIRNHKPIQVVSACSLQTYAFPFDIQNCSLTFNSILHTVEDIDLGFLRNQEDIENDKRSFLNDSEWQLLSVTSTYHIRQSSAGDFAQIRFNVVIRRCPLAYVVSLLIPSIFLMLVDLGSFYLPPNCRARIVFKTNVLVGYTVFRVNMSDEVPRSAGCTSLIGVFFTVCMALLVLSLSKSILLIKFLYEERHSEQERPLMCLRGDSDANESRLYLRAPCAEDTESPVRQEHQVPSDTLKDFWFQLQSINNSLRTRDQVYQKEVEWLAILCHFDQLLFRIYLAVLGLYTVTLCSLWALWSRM

[5] = organism: Cavia porcellus; test: Antagonism to 2-methyl-5-HT induced contractions in guinea pig ileum; assay type: functional; conditions: read-out: pA2 (converted)
In short: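 Isometric recording at 0.5 g resting tension in physiological salt solution gassed with 95% O2/5% CO2 at 37 °C, after 30-min equilibration. Tissue incubated 30 min with a single antagonist concentration before agonist; pA2 calculated against 2-methyl-5-HT by Furchgott's single-concentration method, […]. Means of three to six experiments.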

[6] = system: Rattus norvegicus; test: Tested in vivo for antagonistic activity to bradycardic effect of 5-HT in anesthetized rats; assay type: functional; conditions: read-out: ID50
In short: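 Male Sprague-Dawley rats (500-550 g), urethane 1 g/kg ip. Heart rate derived from carotid arterial pressure. Serotonin 4 μg/kg iv bolus every 15 min; compounds given iv via the jugular vein 2 min before serotonin. Percent inhibition of bradycardia recorded; ID50 by Litchfield-Wilcoxon.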

| SMILES | inhibition [1] [%] | inhibition [2] [%] | Ki [3] [nM] | Ki [4] [nM] | Kb [5] [nM] | ED50 [6] [mg/kg] |
| --- | --- | --- | --- | --- | --- | --- |
| N#Cc1nc2ccccc2nc1N1CCN(Cc2ccc3c(c2)OCO3)CC1 | 28.4 |  |  |  |  |  |
| CCN1CCN(c2nc3ccc([N+](=O)[O-])cc3nc2C#N)CC1 | 21.3 |  |  |  |  |  |
| N#Cc1nc2ccccc2nc1N1CCN(c2ccc(Cl)cc2)CC1 | 11 | 7 |  |  |  |  |
| N#Cc1nc2ccccc2nc1N1CCN(Cc2ccccc2)CC1 | 12.4 | 20.5 |  |  |  |  |
| CCN1CCN(c2nc3ccccc3nc2C#N)CC1 | 80.5 | 9.1 | > 1000 | 100 | 63.1 | 0.015 |
| CCCCN1CCN(c2nc3ccccc3nc2C#N)CC1 | 12.5 |  |  |  |  |  |
| COc1cccc(N2CCN(c3nc4ccccc4nc3C#N)CC2)c1 | 3.5 | 4.6 |  |  |  |  |
| N#Cc1nc2ccccc2nc1N1CCN(CCc2ccccc2)CC1 | 29.2 | 25 |  |  |  |  |
| N#Cc1nc2cc([N+](=O)[O-])ccc2nc1N1CCNCC1 | 7.7 |  |  |  |  |  |
| CCCN1CCN(c2nc3ccccc3nc2C#N)CC1 | 63.3 | 12.5 | > 1000 | 40 | 1000 | 0.38 |
| CC(=O)c1ccc(N2CCN(c3nc4ccccc4nc3C#N)CC2)cc1 | 7.4 |  |  |  |  |  |
| CN1CCN(c2nc3ccccc3nc2C#N)CC1 | 48.4 |  |  |  |  |  |
| CCOC(=O)CN1CCN(c2nc3ccccc3nc2C#N)CC1 | 14.4 | 5.1 |  |  |  |  |
| CCCCCN1CCN(c2nc3ccccc3nc2C#N)CC1 | 18 | 3.9 |  |  |  |  |
| C=CCN1CCN(c2nc3ccccc3nc2C#N)CC1 |  | 9.1 | > 1000 | 8 | 0.0631 | 0.02 |
| N#Cc1nc2ccccc2nc1N1CCN(c2cccc(C(F)(F)F)c2)CC1 | 39.5 | 18.3 |  |  |  |  |
| N#Cc1nc2ccccc2nc1N1CCN(c2ccc(F)cc2)CC1 | 21.4 |  |  |  |  |  |
| CCN1CCN(c2nc3ccc(N)cc3nc2C#N)CC1 | 43.5 |  |  |  |  |  |
| N#Cc1nc2ccccc2nc1N1CCNCC1 | 63.7 | 9.1 | 345 | 90 | 1580 | 0.027 |
| Cc1ccc(N2CCN(c3nc4ccccc4nc3C#N)CC2)cc1 | 15.8 | 4.6 |  |  |  |  |
| N#Cc1nc2ccccc2nc1N1CCN(c2ccc([N+](=O)[O-])cc2)CC1 | 18 |  |  |  |  |  |
| N#Cc1nc2ccccc2nc1N1CCN(c2ccccc2)CC1 | 21.9 | 8.4 |  |  |  |  |
| Cc1nccn1CC1CCc2c(c3ccccc3n2C)C1=O (centres undefined) [ONDANSETRON] |  | 0.6 |  |  | 126 | 0.0004 |
| CN1[C@@H]2CC[C@H]1C[C@@H](OC(=O)c1c[nH]c3ccccc13)C2.Cl |  | 2.4 | > 1000 | 3.8 | 3.98 | 0.002 |
| COc1ccccc1N1CCN(c2nc3ccccc3nc2C#N)CC1 | 10.6 |  |  |  |  |  |
